Data published in publication PMC4832564 (Amyloid : the international journal of experimental and …, 2015).
Where two headings read alike, the source gives them in different places. Where no end group is shown, it is not given here.

Key:
[1] = tested on: systemic AA amyloid; format: in vivo, mouse; conditions: mice with systemic visceral AA amyloidosis, 2 h post-injection iv; triplicate
[2] = mouse, in vivo, iv
[3] = tested on: synthetic rVλ6Wil fibrils; format: binding, human; conditions: for % bound relative to no inhibitor: 50 μg rVλ6Wil fibrils, mean of duplicate experiments
Procedure, shortened: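 ¹²⁵I-p5 or ¹²⁵I-RAGE VC1 (chloramine T iodination) pre-incubated 30 min RT with AGE-BSA, BSA, enoxaparin or E. coli-expressed human S100B (100, 4 or 1 μM). 50 μg fibrils from E. coli-made rVλ6Wil then added in PBS/0.05% tween 20 (S100B: TBS with 1 mM CaCl₂) and rotated 1 h RT. Spun twice at 16 000 × g, 10 min each. Pellet and supernatant gamma-counted; % bound relative to no inhibitor; mean of duplicate experiments.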

[4] = tested on: heparin and synthetic amyloid fibrils; conditions: cited from earlier work
[5] = target: Synthetic amyloid fibrils of the recombinant λ6 variable domain from patient Wil (rVλ6Wil) (human); assay: co-sedimentation
[6] = target: Synthetic amyloid fibrils of human islet amyloid polypeptide (IAPP) (human) (UniProt P10997); assay: co-sedimentation
Sequence of Synthetic amyloid fibrils of human islet amyloid polypeptide (IAPP) (human) (P10997 34-70): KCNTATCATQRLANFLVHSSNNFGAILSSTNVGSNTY

[7] = target: Synthetic amyloid fibrils of Aβ(1–40); assay: co-sedimentation
[8] = target: Synthetic amyloid fibrils of the recombinant λ6 variable domain from patient Wil (rVλ6Wil) (human); assay: co-sedimentation; remark: listed apart in the source

In the case of “99mTc-p5: peptide p5 radiolabeled with 99mTc (CGGYSKAQKAQAKQAKQAQKAQKAQAKQAKQ; also: 99mTc radiolabel)”, the “distribution of radiotracer by SPECT/CT in AA mice” value [1] is reported as “coincident retention of both radiotracers in the amyloid-laden liver and spleen”, the “T:M ratio, Heart” value [2] is reported as 2.75 and the “T:M ratio, L. Kidney” value [2] is reported as 659.97. For the same molecule, the “T:M ratio, Liver” value [2] was 12.44, the “T:M ratio, Low. Intestine” value [2] was 14.55 and the “T:M ratio, Muscle” value [2] was 1.00. The “T:M ratio, Pancreas” value [2] was 3.92, the “T:M ratio, R. Kidney” value [2] was 711.82 and the “T:M ratio, Spleen” value [2] was 4.65. The “T:M ratio, Stomach” value [2] was 9.62 and the “T:M ratio, Up. Intestine” value [2] was 8.88.

In the case of “125I-p5: peptide p5 radioiodinated with 125I (CGGYSKAQKAQAKQAKQAQKAQKAQAKQAKQ; also: 125I radiolabel)”, the “% bound relative to no inhibitor” value ([3]; PBS) is reported as 100.0% and the “% bound relative to no inhibitor” value ([3]; TBS with 1 mM CaCl2) is reported as 76.5%.

For “CGGYSKAQKAQAKQAKQAQKAQKAQAKQAKQ [p5]”, the “decrease in binding to fibrils on addition of BSA” value ([3]; 125I-labelled, BSA added (100 μM in Table 1)) was ~ 30%, the “decrease in binding with the synthetic amyloid fibrils” value ([3]; 125I-labelled, Enoxaparin 100 μM) was 13% and the “decrease in binding to fibrils on addition of S100B” value ([3]; 125I-labelled, human recombinant S100B, in the presence of 1 mM CaCl2) was 20%. The “reduction of reactivity with rVλ6Wil fibrils” value ([3]; 125I-labelled, pre-incubation with AGE-BSA at 100 μM) was ~ 90%.

In the case of “GGGYSRAQRAQARQARQAQRAQRAQARQARQ [p5R]”, the “affinity relative to p5” value [4] is listed as “higher affinity for both heparin and synthetic amyloid fibrils”.

“Recombinant human RAGE VC1 (soluble recombinant variable and constant-1 domains of RAGE) (domain or fragment)” gave a % bound relative to no inhibitor (no inhibitor, PBS) [5] of 100%, a % bound relative to no inhibitor (no inhibitor, TBS with 1 mM CaCl2) [5] of 102% and a % bound relative to no inhibitor, with 4 μM enoxaparin [5] of 102%. It also gave a % bound relative to no inhibitor, with 100 μM enoxaparin [5] of 94%, a % reduction of ^125I-p5R binding to IAPP fibrils [6] of 70% and a % reduction of ^125I-p5 binding to IAPP fibrils [6] of 90%.

For GGGYSRAQRAQARQARQAQRAQRAQARQARQ (also: radioiodinated (125I, chloramine T)) [Peptide p5R], the % bound to the fibril pellet [7] was greater than 50% and the % bound to the fibril pellet [8] was greater than 50%.

Work on CGGYSKAQKAQAKQAKQAQKAQKAQAKQAKQ (not fully specified; also: 99mTc-labeled in imaging studies) [Peptide p5] yielded a % bound to the fibril pellet [7] greater than 50%, a % bound relative to no inhibitor (no inhibitor, PBS) [8] of 100% and a % bound relative to no inhibitor (no inhibitor, TBS with 1 mM CaCl2) [8] of 76.5%. For the same molecule, the % bound relative to no inhibitor, with 4 μM enoxaparin [8] was 97.6%, the % bound relative to no inhibitor, with 100 μM enoxaparin [8] was 87.4% and the % bound to the fibril pellet [8] was greater than 50%.
